# Screening data: PubChem, The Scripps Research Institute Molecular Screening Center
# Only some compounds are listed: those with a hit (about 1.8% of all), similar ones and a draw of the others.
# TCR-CD3 inh: blocks the human TCR-CD3 interaction | 0.37% of 360,000 active | AID 651800 | TAMRA-labeled TCR probe fluorescence, biochemical | inhibition, % at 9.4 µM; in the data active means inhibition above about 19%;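 further: recombinant mutant TCR 2C K166C tagged with TAMRA read by polarization; 0% = receptor in buffer alone and 100% = receptor with positive control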
# SIAE inh: inhibitors of human sialic acid acetylesterase SIAE; inhibition, % at 9.66 µM; AID 1053197; 0.69% of 370,000 active; SIAE FP-Rh probe binding, fluorescence polarization;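 active means inhibition above a cutoff: mean of compounds within the control limits plus 3 SD of those, cut at about 17% in these data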;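 further: 0% = plate median of compound wells and 100% = probe without SIAE protein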
# mABHD4 FP: ABHD4 (mouse) inhibition, primary FP screen; purified mABHD4, FP-Rh probe fluorescence polarization; inhibition, % at 8.92 µM; 0.54% of 370,000 active;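 active means inhibition exceeding the mean over every tested compound plus 3 SD, cut at about 30% in these data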;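 further: 0% = plate median of compound wells and 100% = S159A mutant with DMSO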
# Target sequence (Q8VD66 whole entry, looked up): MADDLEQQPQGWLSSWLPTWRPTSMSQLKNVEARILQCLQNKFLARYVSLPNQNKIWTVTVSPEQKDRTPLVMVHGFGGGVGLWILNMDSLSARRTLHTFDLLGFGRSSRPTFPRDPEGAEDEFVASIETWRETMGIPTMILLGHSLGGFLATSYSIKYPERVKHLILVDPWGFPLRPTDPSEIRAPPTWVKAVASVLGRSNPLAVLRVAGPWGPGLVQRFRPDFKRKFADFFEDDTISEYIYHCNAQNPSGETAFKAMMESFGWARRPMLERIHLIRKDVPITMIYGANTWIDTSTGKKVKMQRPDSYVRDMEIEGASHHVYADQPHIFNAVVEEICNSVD
#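 System: mouse ABHD4 enzyme, wild type / Medium: HEPES pH 7.0, NaCl, Pluronic buffer / Reagent: FP-Rh activity-based fluorescent probe / Control set: S159A mutant high control, sample median low control / Detection: fluorescence polarization with parallel and perpendicular emission, 525/598 nm / Schedule: 45 min + 60 min at 25 °C / Compound dosing: 8.92 µM, single dose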
# HTRA1 inh: HTRA1 (human) protease inhibition; 0.5% of 340,000 active; recombinant HTRA1, FP-rhodamine activity-based probe, fluorescence polarization; inhibition, % at 5.96 µM; in the data active means inhibition above about 36%;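 further: 0% = enzyme with DMSO and 100% = wells lacking enzyme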
# Fam108B inh: Fam108B inhibition, counter-screen for RBBP9 inhibitors. AID 1947. 0.33% of 300,000 active. recombinant Fam108B, FP-Rh probe fluorescence polarization. inhibition, % at 9.51 µM;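 active means inhibition above the screen mean inhibition plus 3 SD, computed separately per campaign, cut at about 18% in these data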;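 further: inhibitors lower polarization as less probe binds the enzyme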
# PME-1 primary: blocks human protein phosphatase methylesterase 1 | Q9Y570 | recombinant PME-1, FP-Rh probe fluorescence polarization | inhibition, % at 5.9 µM | 0.53% of 320,000 active;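 active means inhibition above the campaign mean of all compounds plus 3 SD, cut at about 26% in these data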;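 further: competitive labeling of PME-1 active site by serine hydrolase directed probe; 0% = PME-1 with DMSO and 100% = wells lacking PME-1 enzyme; inhibitors block probe labeling so polarization falls and inhibition rises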
# An asterisk follows results filed as active; . = no result shown.
SMILES,TCR-CD3 inh,SIAE inh,mABHD4 FP,HTRA1 inh,Fam108B inh,PME-1 primary
Cc1cc(C)c2sc(N(CCCN(C)C)C(=O)c3ccc(S(=O)(=O)N4CCc5ccccc5C4)cc3)nc2c1,.,.,.,-15,4,2
CCCCCC[C@@H](CC)CN(C(=O)Oc1ccccc1)c1ccccc1,.,1,-5,.,.,.
CCN(CC)C(=S)Sc1c(-c2ccccc2)c2cc(Cl)ccc2[nH]c1=O,4,-1,11,36,9,35*
C[C@@H]1CN([C@@H](C)CO)C(=O)c2cc(Br)cnc2O[C@H]1CN(C)C(=O)Cc1cccnc1,1,-11,4,1,.,.
COc1ccc(C2CC(=O)C(c3ccc(Cl)c(Cl)c3)=CN2Cc2ccccc2)cc1 (configuration not stated),0,1,-10,.,.,.
CCC(=O)N1CCN(c2ccc(-n3c(=O)ccc4cnc5ccc(-c6cnc7ccccc7c6)cc5c43)cc2C(F)(F)F)CC1,-1,-6,-9,.,.,.
O=C(Nc1cccc(Cl)c1)Nc1cc(S(=O)(=O)N2CCCCC2)ccc1Cl,85*,-230,-170,-142,-55,-151
C[C@@H](NC(=O)c1nc[nH]c1C(=O)N1CCc2ccccc2C1)c1ccccc1,-2,3,1,-2,.,1
O=C(O[C@@H]1OC2COC(=O)c3cc(O)c(O)c(O)c3-c3c(cc(O)c(O)c3O)C(=O)O[C@@H]([C@H]1O)[C@@H]2O)c1cc(O)c(O)c(O)c1,.,.,.,41*,16,-32
c1ccc(Nc2nc3ccccc3n3nnnc23)cc1,-6,5,4,-3,1,11
COc1ccc(C2=NN(Cc3c(F)cccc3Cl)C(=O)CC2)cc1,0,0,-5,-7,1,44*
COC(=O)C(NC(=O)c1ccccc1)=C1C=C(C)OC(C)=C1,-5,18*,0,3,-6,-1
COc1ccc(C(=O)N/N=C/c2cc3ccccc3[nH]c2=S)cc1,30*,-8,6,33,7,1
N#C/C(=C/c1ccc(N2CCCC2)c([N+](=O)[O-])c1)c1nc2ccccc2[nH]1,1,6,18,4,4,29*
COc1cc(CNCc2ccncc2)cc(Br)c1OCc1ccccc1F,5,3,-2,-27,9,-10
CN(C(=O)c1ccc(Cl)c([N+](=O)[O-])c1)C1(C)CCS(=O)(=O)C1 (configuration not stated),-8,1,7,3,1,-6
O=S1(=O)c2c(cccc2N2CCSCC2)Oc2ccccc2CN1Cc1cn(Cc2cccc(C(F)(F)F)c2)nn1,.,-8,2,.,.,.
Nc1ccc(Br)c2c1C(=O)c1ccccc1C2=O,.,.,.,.,1,26*
CC(C)(C)c1cc(C(=O)N/N=C/c2ccc(-c3ccccc3[N+](=O)[O-])o2)n[nH]1,11,-1,10,-7,9,32*
CN(C)S(=O)(=O)c1cccc(NC(=O)c2cc([N+](=O)[O-])ccc2N2CCCCC2)c1,5,4,-7,-17,.,46*
COC(=O)C1CN(Cc2ccc(F)cc2)CCS(=O)(=O)N1Cc1ccc(C)cc1 (configuration not stated),.,-1,-3,.,.,.
O=C(COC(=O)c1cccc2c1C(=O)c1ccccc1C2=O)NC1CCCCC1,-2,12,11,12,7,41*
CCOc1cc(CNc2ccc(O)cc2)cc(Br)c1OCc1ccccc1F,.,.,.,44*,7,21
COc1ccc2c(c1)N[C@@](CCN1C(=O)c3ccccc3C1=O)(c1[nH]c3ccccc3c1CCN1C(=O)c3ccccc3C1=O)C2=O,.,-11,-7,.,.,.
Nc1cc(Cl)nc(N/N=C/c2ccccc2[N+](=O)[O-])n1,2,18*,2,3,3,2
SMILES,TCR-CD3 inh,SIAE inh,mABHD4 FP,HTRA1 inh,Fam108B inh,PME-1 primary
FC(F)(F)c1cccc(N2CCN(C(=S)Nc3nccc4ccccc34)CC2)c1,.,-1,-1,.,.,.
CCN(CC)c1ccc(/C=N/NC(=O)Cc2nnc(NC(=O)Nc3ccccc3)s2)cc1,-6,5,10,8,47*,37*
CCN1CCN(Cc2ccc(NC(=O)c3cccc(-c4ccc5nc(NC(=O)C6CC6)sc5n4)c3)cc2C(F)(F)F)CC1,8,-79,-29,.,.,.
Cc1ccc(C)n1Cc1ccc(C(=O)O)cc1,.,.,.,14,37*,-18
O=C(Cn1ncc2c1-c1ccccc1OC2)Nc1nc2ccccc2s1,19*,-8,-12,-23,-2,-5
CCOc1ccccc1N1CCN(C(=O)NCc2ccc(C)cc2)CC1,-4,0,2,-6,1,2
COC(=O)C1CN(Cc2ccccc2)CCS(=O)(=O)N1Cc1ccc(Cl)cc1 (configuration not stated),.,2,-4,.,.,.
O=C1NC[C@@H](CCCCN2C[C@H](Cc3ccc(O)cc3)N(CC3CCCCC3)C(=O)C2=O)N(CC2CCCCC2)C1=O,6,-4,4,.,.,.
CCOC(=O)C1=NN(C(=O)c2cccc(Br)c2)C(O)(C(C)(C)C)C1 (configuration not stated),.,.,.,.,2,0
CC(C)NC(=S)N/N=C/c1c[nH]c2ccccc12,5,8,9,6,1,3
COc1ccccc1Nc1nc(-c2cccc(N3C(=O)c4ccccc4C3=O)c2)cs1,7,3,5,2,2,0
Nc1ccc(OCc2ccccc2)cc1[N+](=O)[O-],4,9,6,1,.,.
Cc1ccc(NC(=O)COc2cccc(/C=C3\SC(=S)N(CCC(=O)O)C3=O)c2)cc1Cl,-1,-25,12,-27,-5,32*
CC(=O)Nc1ccc(S(=O)(=O)N2CCC(c3nc4c(nnn4Cc4ccccc4Cl)c(=O)[nH]3)CC2)cc1,8,-8,-11,-25,-3,7
N#Cc1ccccc1S(=O)(=O)N1CCN(C(=O)CN(Cc2ccco2)Cc2cccs2)CC1,4,-6,0,-9,.,.
CCOC(=O)N1CCN(C(=O)CCS(=O)(=O)c2ccc(Br)s2)CC1,0,17*,6,9,0,4
S=C1Cc2ccccc2N1,7,6,34*,24,.,.
Cc1nn(-c2ccccc2)c2ncc(C(=O)c3cc(Cl)ccc3O)cc12,0,-1,-5,-2,-9,29*
CC1Oc2cc3oc4c(O)c(O)ccc4c(=O)c3c(O)c2C1(C)C (configuration not stated),.,.,.,72*,-11,5
Cc1ccc2c(-c3csc(N)n3)c[nH]c2c1,.,.,.,.,14,51*
COc1ccc(-n2c(SCC(=O)Nc3cc(C)c(NC(=O)c4ccccc4)cc3OC)nnc2-c2ccccc2F)cc1,.,2,-4,.,.,.
